For data set [1], the system named is MCF-7 cells. Nature of the data set: Mitochondrial membrane potential ΔΨm. The data set is classed as cell-based. Put shortly: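 JC-1 arm: MCF-7 cells exposed to test compound (20 µM, 4 h), with or without pre-treatment with (±)-14,15-EET (1 µM). Red/green ratio quantified as mean ± S.D. (n=4). TMRE arm: 20,000 cells/well grown overnight, TMRE 500 nM for 30 min at 37 °C, two washes in PBS/0.2% BSA, read Ex 530/Em 590 nm. FCCP (10 µM, 30 min) background subtracted.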

A further data set relates to MDA-MB-231 cells. Put plainly: Mitochondrial membrane potential ΔΨm. The data set is classed as cell-based.
In data set [2] the test system is AMPKα (p-Thr172). Nature of the data set: AMPKα Thr172 phosphorylation western blot, MCF-7. The class given is cell-based. On the technique in general: In western blotting, separated proteins are transferred to a membrane and probed.
For data set [3], the system named is AMPKα (p-Thr172). Put plainly: AMPKα phosphorylation western blot, MDA-MB-231. The data set is classed as cell-based. Conditions: 1 µM; 24 hours.
Data set [4] has as its system MCF-7 cells. Nature of the data set: OCR and ECAR, XF Extracellular Flux Analyzer, MCF-7. The class given is cell-based.
A further data set deals with CYP3A4 (Homo sapiens, UniProt P08684). Put plainly: Microsomal CYP3A4-mediated EET biosynthesis. The data set is classed as biochemical. The note with it: IC50, inhibition of CYP3A4-mediated synthesis of (±)-14,15-EET, 30 minutes exposure.
CYP3A4, sequence (P08684 whole entry): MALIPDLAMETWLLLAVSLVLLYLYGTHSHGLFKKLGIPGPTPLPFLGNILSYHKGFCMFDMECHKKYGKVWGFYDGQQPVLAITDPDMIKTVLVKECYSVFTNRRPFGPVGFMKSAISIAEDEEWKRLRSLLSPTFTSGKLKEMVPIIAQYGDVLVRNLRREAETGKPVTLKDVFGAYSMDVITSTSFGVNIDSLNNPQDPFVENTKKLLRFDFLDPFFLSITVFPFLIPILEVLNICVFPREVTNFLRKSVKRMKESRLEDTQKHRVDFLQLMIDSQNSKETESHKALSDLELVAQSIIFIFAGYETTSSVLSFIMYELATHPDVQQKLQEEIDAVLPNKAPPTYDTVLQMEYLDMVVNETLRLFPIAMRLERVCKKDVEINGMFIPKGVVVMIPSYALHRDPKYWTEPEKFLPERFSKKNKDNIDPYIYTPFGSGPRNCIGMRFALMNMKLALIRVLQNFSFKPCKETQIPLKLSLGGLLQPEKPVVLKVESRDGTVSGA
Another data set addresses T1, CYP2J2 (Homo sapiens, UniProt P51589).
T1 sequence (P51589 1-502): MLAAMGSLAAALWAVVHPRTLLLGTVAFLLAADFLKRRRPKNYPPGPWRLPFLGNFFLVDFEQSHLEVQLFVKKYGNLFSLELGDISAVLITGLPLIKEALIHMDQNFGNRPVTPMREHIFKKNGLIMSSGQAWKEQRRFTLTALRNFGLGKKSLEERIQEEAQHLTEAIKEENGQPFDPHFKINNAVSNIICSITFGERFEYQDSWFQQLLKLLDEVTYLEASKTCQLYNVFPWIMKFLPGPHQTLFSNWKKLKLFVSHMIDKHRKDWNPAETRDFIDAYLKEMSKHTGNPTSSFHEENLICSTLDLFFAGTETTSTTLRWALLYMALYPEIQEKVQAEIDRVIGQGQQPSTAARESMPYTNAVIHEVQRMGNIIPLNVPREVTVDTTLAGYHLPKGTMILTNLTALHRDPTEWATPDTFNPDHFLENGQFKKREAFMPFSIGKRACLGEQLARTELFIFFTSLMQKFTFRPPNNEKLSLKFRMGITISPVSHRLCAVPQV
Put plainly: CYP2J2 AA epoxygenase activity. The data set is classed as biochemical. Conditions: data not shown.

Another data set concerns MCF-7 cell line. Nature of the data set: MCF-7 cell proliferation. The class given is cell-based. Conditions: for Abrogation of biguanide growth inhibition by (±)-14,15-EET: (±)-14,15-EET 1 µM, MTT at 24 hours.
Data set [5] relates to MCF-7 cells. Nature of the data set: Cellular ATP by luminescent assay. The note with it: 6 hours, 10% serum. The data set is classed as cell-based. The essentials: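 Cells seeded in 96-well plates and exposed to vehicle or test compound. Lysis solution added with 5 min orbital shaking, then luciferase/luminescent substrate; 10 min in the dark before reading luminescence. ATP was quantified against a standard curve of known ATP concentrations.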

Data set [6] relates to STAT3-Tyr705, p70 S6 Kinase-Thr389, mTOR-Ser2448, ERK1/2 phosphorylation. Nature of the data set: Western blot time course of signaling proteins, MCF-7. The note with it: 20 µM. The data set is classed as cell-based.
The nature of data set [7]: Plasma concentration after ip dosing. The class given is in vivo, mice. The note with it: female, athymic nude (Foxn1nu/Foxn1nu), mouse, 4 mg/kg/day.
In a further data set the test system is T47D cell line. Put plainly: T47D cell growth. The class given is cell-based.
The next data set deals with MDA-MB-231 cell line. Nature of the data set: MDA-MB-231 cell growth. The data set is classed as cell-based.
The subject of data set [8] is MDA-MB-435/LCC6 cell line. Put plainly: MDA-MB-435/LCC6 cell growth. The data set is classed as cell-based. The note with it: data not shown.
Data set [9] has as its system mTOR, PKC-ζ/λ, AMPKα in MCF-7 tumors. Put plainly: Signaling proteins in MCF-7 xenograft tumors. The data set is classed as in vivo, mice.
Data set [10] concerns AMPKα in MDA-MB-231 tumors. Put plainly: Signaling proteins in MDA-MB-231 xenograft tumors. On the set-up: species or system mice. Conditions: in vivo.
The subject of data set [11] is MCF-7 mammary fat pad xenograft. Put plainly: MCF-7 orthotopic mammary fat pad xenograft.
Data set [12] has as its system MCF-7 cells. Put plainly: Cellular EET levels by LC-ESI/MRM/MS. The data set is classed as cell-based. Conditions: 5 mM, 6 hours; P<0.05 for each regioisomer.
The subject of data set [13] is cytochrome P450 reductase (CPR). Put plainly: Rate of reduction of cytochrome c by CPR. The data set is classed as biochemical. The essentials:
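Run in a quartz cuvette with 1 mL 0.3 M potassium phosphate, pH 8.3, containing cytochrome c (62 μM) and NADPH (50 μM). Reaction started by adding CPR (final 0.2 mg/mL). Absorbance at 550 followed in real time.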

Where [14] appears, read: metformin 2.5 or 5 mM, over 5 hours.

The IC50 is the concentration that gives 50% inhibition.

In the case of `CCCCCC1OC1C/C=C\C/C=C\C/C=C\CCCC(=O)O` (racemic) [(±)-14,15-EET, (±)-14,15-(5Z,8Z,11Z)-EET, reference compound], the “Effect on ΔΨm alone (JC-1)” value in the data set with MCF-7 cells [1] (1 µM, relative to control) is given as “increased mitochondrial cross membrane potential”. For the same compound, the “Rescue of HBB-reduced ΔΨm by pre-treatment” value in the data set with MCF-7 cells [1] ((±)-14,15-EET 1 µM, HBB 20 µM) is “partly rescued”; with MDA-MB-231 cells (exogenous (±)-14,15-EET, HBB 20 µM), “partly rescued”. For the same compound, the “Effect on pAMPKα (Thr172) phosphorylation” value with AMPKα (p-Thr172) [2] (1 µM, 6 and 24 hours) is given as “suppression of pAMPKα phosphorylation”. Moreover, the “Effect on AMPK phosphorylation” value in the data set with AMPKα (p-Thr172) [3] is given as “no effect”.

For the compound `CCCCCC1OC1CCCCCCC/C=C\CCCC(=O)O` (racemic) [(±)-14,15-EEZE], in the data set with MCF-7 cells [4] (1.0 µM), the “Effect on ECAR” value is “suppressed” and the “Effect on OCR” value is on record as “suppressed”. The “Effect on AMPKα activation” value in the data set with AMPKα (p-Thr172) [2] (associated with OCR suppression) was “early activation”.

For the compound `NC(=O)c1ncn([C@@H]2O[C@H](CO)[C@@H](O)[C@H]2O)c1N` [AICAR], in the data set on MCF-7 cells [4] (AICAR 100 µM), the “Effect on ECAR” value was “increased” and the “Effect on OCR” value is given as “increased”.

Take `CCCCCCNC(=N)NC(=N)NCc1ccccc1` [HBB, N1-hexyl-N5-benzyl-biguanide]: half-maximal inhibition against CYP3A4 (IC50) was put at 9.5 µM. Also, the “Inhibition of AA epoxygenase activity of CYP2J2” value at CYP2J2 (microsomal) is reported as “did not inhibit”. Also, the “Abrogation of HBB growth inhibition by EET analog C22” value in the data set with MCF-7 cell line is “partially abrogated HBB inhibition”. The “Abrogation of biguanide growth inhibition by (±)-14,15-EET” value with MCF-7 cell line is recorded as “part of the inhibition”. Also, in the data set with MCF-7 cells [4], the “Potency of OCR inhibition compared to metformin” value was greater than 250 fold. Besides, the “Effect on ECAR” value in the data set on MCF-7 cells [4] (HBB 20 and 40 µM) is “transient spike of ECAR, followed by inhibition without recovery”. In the data set on MCF-7 cells [4] (HBB 20 and 40 µM), the “Effect on OCR” value is reported as “rapid, dose-dependent reduction of OCR within 15 minutes”. For the same compound, the “Reduction of ATP” value in the data set on MCF-7 cells [5] (HBB) is 30%. For the same compound, the “Effect on ΔΨm (JC-1)” value in the data set on MCF-7 cells [1] (20 µM for 4 hours) and in the data set with MDA-MB-231 cells (20 µM for 4 hours) was “rapid reduction of ΔΨm” each time. In addition, the “Effect on ΔΨm (TMRE, non-quenching conditions)” value in the data set with MCF-7 cells [1] (TMRE 500 nM) was “inhibit ΔΨm in a dose dependent fashion”. Moreover, in the data set on AMPKα (p-Thr172) [2] (20 µM), the “Effect on pAMPKα” value was “activated pAMPKα within 30 minutes”. Besides, the “Effect on mTOR, S6 kinase and ERK” value in data set [6] (by 24 hours, presence or absence of serum) is reported as “Significant inhibition”. In addition, the “Effect on p70 S6 kinase” value in data set [6] (independent of serum starvation) was “rapid and transient activation of p70 S6 kinase at 30 minutes”. Besides, in [6] (presence of serum), the “Effect on Stat3 phosphorylation” value is reported as “inhibited Stat3 phosphorylation”. This compound also had a concentration at 1 h in data set [7] of 0.53 µM. Besides, the “Abrogation of HBB growth inhibition by (±)-14,15-EET” value with T47D cell line is recorded as “abrogated most of the HBB inhibition”. The “Abrogation of HBB growth inhibition by EETs” value (in the data set with MDA-MB-231 cell line; in data set [8]) was “failed to counteract HBB inhibition” in each case. For the same compound, in the data set with MDA-MB-231 cell line, the “Rescue from HBB inhibition by N-acetyl-cysteine (NAC)” value was “rescued by the antioxidant N-acetyl-cysteine (NAC)”. For the same compound, the “Intratumoral PKC-ζ/λ phospho-threonine 410/403 (RPPA)” value in data set [9] (HBB 4 mg/kg/day vs. PBS, P=0.000119) is on record as “reduction of PKC-ζ/λ phospho-threonine 410/403”. Moreover, the “Intratumoral mTOR (RPPA)” value in data set [9] (HBB 4 mg/kg/day vs. PBS, P=4.06×10^−6) is “reduction of mTOR”. For the same compound, the “AMPKα activation in tumors” value is recorded as “failed to activate AMPKα” in data set [9] (in vivo) and “did activate AMPKα” in data set [10]. In addition, the “Tumor size vs. vehicle” value in [11] (4 mg/kg/day, Gompertzian fitting P=0.0354) is listed as “smaller than the vehicle-treated from day 8 onward”. Besides, the “Hepatic or cardiac toxicities by post-mortem histopathology” value in [11] (6 mg/kg ip 4 days per week) is given as “no HBB-related hepatic or cardiac toxicities”. Further, the Tumor size entry in data set [11] (6 mg/kg ip 4 days per week (24 mg/kg/week), P=0.039) is given as “reduced tumor size”. For the same compound, in data set [11] (6 mg/kg ip 4 days per week, P=0.034), the “Tumor weights at the end point relative to vehicle” value is “half”. Further, in [11] (ip daily beginning the day after tumor cell implantation), the “Minimal effective dose (MED)” value amounted to 4 mg/kg.

As to `CCCCNC(=N)NC(=N)N` [buformin], in the data set with MCF-7 cell line, the “Abrogation of biguanide growth inhibition by (±)-14,15-EET” value is “part of the inhibition”.

In the case of `CN(C)C(=N)N=C(N)N` [metformin], at CYP2J2 (0.75, […] or 3 mM), the “Inhibition of AA epoxygenase activity of CYP2J2” value is given as “not inhibited”. The “Abrogation of biguanide growth inhibition by (±)-14,15-EET” value in the data set on MCF-7 cell line is recorded as “abrogated most of the growth inhibition”. Besides, in the data set on MCF-7 cells [4] (setting [14]), the “Effect on ECAR” value is on record as “transient ECAR spike, followed by suppression of ECAR” and the “Effect on OCR” value is “marginal suppression of OCR”. Moreover, the “Effect on cellular ATP” value with MCF-7 cells [5] (metformin, normalized to cell number) is on record as “no effect”. Also, the “Intracellular EET levels” value in the data set with MCF-7 cells [12] was “reduced”. Moreover, in data set [13], the “Inhibition of transfer of electrons from CPR (rate of reduction of cytochrome c)” value is given as “does not inhibit”.

Take `[H]/N=C(/N)N/C(=N/[H])NCCc1ccccc1` [phenformin]: the “Abrogation of biguanide growth inhibition by (±)-14,15-EET” value in the data set on MCF-7 cell line was “part of the inhibition”.

(Values after PMC5650512 (Cell chemical biology, 2017).)
